Test results: ChEMBL document CHEMBL4385606, “3,5,7-Substituted Pyrazolo[4,3- d]pyrimidine Inhibitors of Cyclin-Dependent Kinases and Their Evaluation in Lymphoma Models” (J Med Chem, 2019)

Tests used:
[1] = Antiproliferative activity against human OCI-Ly2 cells measured after 72 hrs by calcein AM dye-based fluorescence assay; type: functional
Summary of the method: (§1)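 Cells exposed in triplicate to six concentrations for 72 h; calcein AM added for 1 h, live-cell fluorescence read at 485/538 nm (ex/em). GI50 taken from dose-response curves.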

HT = experiment: Antiproliferative activity against human HT cells measured after 72 hrs by calcein AM dye-based fluorescence assay; type: functional; summary of the method: as §1
[2] = target: Cyclin-dependent kinase 2/cyclin E1 (Homo sapiens, UniProt P24941); experiment: Inhibition of His-tagged CDK2/Cyclin-E1 (unknown origin) expressed in baculovirus infected Sf9 insect cells using histone H1 as substrate measured in presence of [gamma-33P]ATP; type: cell-based
[3] = Antiproliferative activity against human Mino cells measured after 72 hrs by calcein AM dye-based fluorescence assay; type: functional; summary of the method: as §1
[4] = target: Cyclin-dependent kinase 4/cyclin D1 (Homo sapiens, UniProt P11802); experiment: Inhibition of recombinant human N-terminal GST-fused CDK4 (S4 to E303 residues)/cyclin D1 (Q4 to I295 residues) expressed in baculovirus infected Sf9 insect cells using RPPTLSPIPHIPR as substrate measured in presence of [gamma-33P]ATP
Summary of the method: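 CDK/cyclin complexes tested in triplicate at minimum; IC50 values reported from those replicate determinations.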

CDK9/cyclin T1 = CDK9/cyclin T1 (Homo sapiens, UniProt P50750); experiment: Inhibition of recombinant human N-terminal GST-His6-fused CDK9 (M1 to F372 residues)/N-terminal His6-tagged cyclin T1 (M1 to K726 residues) expressed in baculovirus infected Sf9 insect cells using (YSPTSPS)2KK as substrate measured in presence of [gamma-33P]ATP
Chain of CDK9/cyclin T1 (O60563 whole entry, the tested form may be a part): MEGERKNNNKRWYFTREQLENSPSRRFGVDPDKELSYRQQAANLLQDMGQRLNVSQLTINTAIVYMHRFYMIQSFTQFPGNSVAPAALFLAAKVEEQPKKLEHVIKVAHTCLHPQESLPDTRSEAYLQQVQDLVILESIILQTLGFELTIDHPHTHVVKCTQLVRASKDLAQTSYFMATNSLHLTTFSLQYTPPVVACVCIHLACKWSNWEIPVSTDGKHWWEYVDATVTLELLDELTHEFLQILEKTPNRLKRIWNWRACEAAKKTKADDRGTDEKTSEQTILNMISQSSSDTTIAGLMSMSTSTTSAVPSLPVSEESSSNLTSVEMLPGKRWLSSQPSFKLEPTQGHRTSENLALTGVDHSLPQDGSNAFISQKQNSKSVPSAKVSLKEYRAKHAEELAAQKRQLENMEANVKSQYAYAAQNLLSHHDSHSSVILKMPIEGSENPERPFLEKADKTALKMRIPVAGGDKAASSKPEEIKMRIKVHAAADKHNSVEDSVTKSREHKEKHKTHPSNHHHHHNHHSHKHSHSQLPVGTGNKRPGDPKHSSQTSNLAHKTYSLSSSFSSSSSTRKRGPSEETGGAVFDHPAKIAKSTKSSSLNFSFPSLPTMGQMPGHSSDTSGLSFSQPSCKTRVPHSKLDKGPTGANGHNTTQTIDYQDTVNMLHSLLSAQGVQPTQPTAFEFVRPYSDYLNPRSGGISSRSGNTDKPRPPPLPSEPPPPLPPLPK
Chain of CDK9/cyclin T1 (P50750 whole entry, the tested form may be a part): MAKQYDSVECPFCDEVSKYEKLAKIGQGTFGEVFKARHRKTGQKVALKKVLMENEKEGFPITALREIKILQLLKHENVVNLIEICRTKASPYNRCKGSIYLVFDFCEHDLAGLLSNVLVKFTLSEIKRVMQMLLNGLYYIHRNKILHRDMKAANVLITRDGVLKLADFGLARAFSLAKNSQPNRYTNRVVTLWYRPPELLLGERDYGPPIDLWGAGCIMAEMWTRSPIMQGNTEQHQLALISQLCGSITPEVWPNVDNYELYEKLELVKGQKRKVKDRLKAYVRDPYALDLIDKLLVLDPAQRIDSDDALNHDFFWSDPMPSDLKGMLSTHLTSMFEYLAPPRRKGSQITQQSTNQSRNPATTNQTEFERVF

Chain of Cyclin-dependent kinase 4/cyclin D1 (P11802 whole entry, the tested form may be a part): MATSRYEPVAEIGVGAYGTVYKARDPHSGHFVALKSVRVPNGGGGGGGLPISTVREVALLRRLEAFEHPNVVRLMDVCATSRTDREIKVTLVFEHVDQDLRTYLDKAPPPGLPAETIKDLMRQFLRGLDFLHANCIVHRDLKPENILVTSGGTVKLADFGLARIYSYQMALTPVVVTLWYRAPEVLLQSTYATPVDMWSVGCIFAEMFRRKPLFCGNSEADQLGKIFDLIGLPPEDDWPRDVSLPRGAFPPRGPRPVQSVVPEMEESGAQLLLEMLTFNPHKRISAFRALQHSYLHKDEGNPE
Chain of Cyclin-dependent kinase 4/cyclin D1 (P24385 whole entry, further chain, the tested form may be a part): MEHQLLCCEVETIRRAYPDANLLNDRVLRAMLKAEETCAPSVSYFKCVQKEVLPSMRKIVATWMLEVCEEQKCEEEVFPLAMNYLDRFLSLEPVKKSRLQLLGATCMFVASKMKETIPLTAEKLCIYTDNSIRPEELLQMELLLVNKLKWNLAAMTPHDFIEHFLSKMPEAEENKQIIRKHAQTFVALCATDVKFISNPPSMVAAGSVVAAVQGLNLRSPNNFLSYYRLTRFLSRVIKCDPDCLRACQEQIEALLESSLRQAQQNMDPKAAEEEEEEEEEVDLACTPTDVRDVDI

Row | IC50 [2] [µM] | IC50 [4] [µM] | IC50 (CDK9/cyclin T1) [µM] | SMILES | GI50 [1] [µM] | GI50 (HT) [µM] | GI50 [3] [µM]
1 | 0.156 | – | – | CC(C)c1n[nH]c2c(NCc3ccc(-c4ccccn4)cc3)nc(SCC(O)CN3CCOCC3)nc12 (configuration not stated) | 0.2 | 0.2 | 0.243
2 | 0.134 | – | – | CC(C)c1n[nH]c2c(NCc3ccc(-c4ccccn4)cc3)nc(SC3CCCCC3O)nc12 (configuration not stated) | 0.68 | 0.636 | 0.53
3 | – | – | – | C=CC(=O)N1CCC[C@@H](n2nc(-c3ccc(Oc4ccccc4)cc3)c3c(N)ncnc32)C1 [IBRUTINIB] | 18.9 | 15.9 | 10.7
4 | 0.02 | – | – | CC(C)c1n[nH]c2c(NCc3ccc(-c4ccccn4)cc3)nc(SCC(C)(C)N)nc12 | 0.1 | 0.085 | 0.064
5 | – | – | – | CSc1nc(NCc2ccc(-c3ccccn3)cc2)c2[nH]nc(C(C)C)c2n1 | 1.21 | 0.783 | 1.05
6 | 0.171 | – | – | CC(C)c1n[nH]c2c(NCc3ccc(-c4ccccn4)cc3)nc(SCC(O)CN3CCNCC3)nc12 (configuration not stated) | 0.435 | 0.332 | 0.767
7 | 0.01 | – | – | CC(C)c1n[nH]c2c(NCc3ccc(-c4ccccn4)cc3)nc(SCC(O)CO)nc12 (configuration not stated) | 0.022 | 0.021 | 0.01
8 | – | 26.1 | 0.272 | CC[C@H](CO)Nc1nc(NCc2ccc(-c3ccccn3)cc2)c2ncn(C(C)C)c2n1 | 0.307 | 0.263 | 0.202
9 | 0.077 | – | – | CC(C)c1n[nH]c2c(NCc3ccc(-c4ccccn4)cc3)nc(SCCN(C)C)nc12 | 0.061 | 0.054 | 0.093
10 | 0.012 | – | – | CC(O)CSc1nc(NCc2ccc(-c3ccccn3)cc2)c2[nH]nc(C(C)C)c2n1 (configuration not stated) | 0.152 | 0.062 | 0.081
11 | 0.019 | – | – | CC(C)c1n[nH]c2c(NCc3ccc(-c4ccccn4)cc3)nc(SCCC(N)=O)nc12 | 0.084 | 0.12 | 0.081
12 | 0.059 | – | – | COCSc1nc(NCc2ccc(-c3ccccn3)cc2)c2[nH]nc(C(C)C)c2n1 | 0.285 | 0.34 | 0.243
13 | 0.099 | – | – | CC(C)c1n[nH]c2c(NCc3ccc(-c4ccccn4)cc3)nc(SCCCN(C)C)nc12 | 0.109 | 0.105 | 0.076
14 | 0.031 | – | – | CC(C)c1n[nH]c2c(NCc3ccc(-c4ccccn4)cc3)nc(SCC(O)CN)nc12 (racemic) | 0.055 | 0.055 | 0.064
15 | 0.052 | – | – | CC(C)c1n[nH]c2c(NCc3ccc(-c4ccccn4)cc3)nc(SC3CCCCC3N)nc12 (configuration not stated) | 0.136 | 0.139 | 0.157
16 | 0.027 | – | – | CC(C)c1n[nH]c2c(NCc3ccc(-c4ccccn4)cc3)nc(SCC(N)=O)nc12 | 0.163 | 0.192 | 0.197
17 | 0.003 | – | – | CC(C)c1n[nH]c2c(NCc3ccc(-c4ccccn4)cc3)nc(SCCO)nc12 | 0.05 | 0.048 | 0.04
18 | 0.011 | – | – | CC(C)c1n[nH]c2c(NCc3ccc(-c4ccccn4)cc3)nc(SC[C@H](O)CN)nc12 | 0.099 | 0.063 | 0.051
19 | 0.138 | – | – | CSCCSc1nc(NCc2ccc(-c3ccccn3)cc2)c2[nH]nc(C(C)C)c2n1 | 0.668 | 0.975 | 0.773

Row | IC50 [2] [µM] | IC50 [4] [µM] | IC50 (CDK9/cyclin T1) [µM] | SMILES | GI50 [1] [µM] | GI50 (HT) [µM] | GI50 [3] [µM]
20 | 0.15 | – | – | CCC(CO)Sc1nc(NCc2ccc(-c3ccccn3)cc2)c2[nH]nc(C(C)C)c2n1 (configuration not stated) | 0.181 | 0.255 | 0.119
21 | 0.132 | – | – | CC(C)c1n[nH]c2c(NCc3ccc(-c4ccccn4)cc3)nc(SCC(O)C(F)(F)F)nc12 (configuration not stated) | 0.585 | 0.69 | 0.641
22 | 0.032 | – | – | CC(C)c1n[nH]c2c(NCc3ccc(-c4ccccn4)cc3)nc(SCCn3ccnc3)nc12 | 0.145 | 0.155 | 0.135
23 | 0.077 | – | – | CC(C)c1n[nH]c2c(NCc3ccc(-c4ccccn4)cc3)nc(SC(CO)C(C)C)nc12 (configuration not stated) | 1 | 0.98 | 1.31
24 | 0.012 | – | – | CC(C)c1n[nH]c2c(NCc3ccc(-c4ccccn4)cc3)nc(SCC(N)CN)nc12 (configuration not stated) | 0.78 | 0.48 | 0.77
25 | 0.1 | – | – | C=CCSc1nc(NCc2ccc(-c3ccccn3)cc2)c2[nH]nc(C(C)C)c2n1 | 0.858 | 1.01 | 0.923
26 | 0.022 | – | – | CC(C)c1n[nH]c2c(NCc3ccc(-c4ccccn4)cc3)nc(SCCCN)nc12 | 0.151 | 0.12 | 0.156
27 | 0.018 | – | – | CC(C)c1n[nH]c2c(NCc3ccc(-c4ccccn4)cc3)nc(SCCNC(N)=O)nc12 | 0.198 | 0.24 | 0.136
28 | 0.041 | – | – | CC(=O)NCCSc1nc(NCc2ccc(-c3ccccn3)cc2)c2[nH]nc(C(C)C)c2n1 | 0.054 | 0.071 | 0.042
29 | 0.558 | – | – | CC(C)c1n[nH]c2c(NCc3ccc(-c4ccccn4)cc3)nc(S)nc12 | 3.24 | 2.76 | 2.18
30 | 0.021 | – | – | CC(C)c1n[nH]c2c(NCc3ccc(-c4ccccn4)cc3)nc(SCCCO)nc12 | 0.102 | 0.109 | 0.089
31 | 0.03 | – | – | CC(C)c1n[nH]c2c(NCc3ccc(-c4ccccn4)cc3)nc(SCCNC(=N)N)nc12 | 0.812 | 0.39 | 0.39
32 | 0.039 | – | – | CCC(O)CSc1nc(NCc2ccc(-c3ccccn3)cc2)c2[nH]nc(C(C)C)c2n1 (configuration not stated) | 0.28 | 0.273 | 0.427
33 | 0.013 | – | – | CNCCSc1nc(NCc2ccc(-c3ccccn3)cc2)c2[nH]nc(C(C)C)c2n1 | 0.092 | 0.056 | 0.04
34 | 0.003 | – | – | CC(C)c1n[nH]c2c(NCc3ccc(-c4ccccn4)cc3)nc(SC(C)C(C)O)nc12 (configuration not stated) | 0.141 | 0.19 | 0.16
35 | 0.052 | – | – | CC(C)c1n[nH]c2c(NCc3ccc(-c4ccccn4)cc3)nc(SC3CCCC3O)nc12 (configuration not stated) | 0.373 | 0.567 | 0.45
36 | 0.019 | – | – | CC(C)c1n[nH]c2c(NCc3ccc(-c4ccccn4)cc3)nc(SCC3CNC(=O)O3)nc12 (configuration not stated) | 0.053 | 0.08 | 0.069
37 | 0.03 | – | – | CC(C)c1n[nH]c2c(NCc3ccc(-c4ccccn4)cc3)nc(SCC(C)(C)O)nc12 | 0.61 | 0.507 | 0.477
